Experimental data published in ChEMBL document CHEMBL4689842, “EUbOPEN Chemogenomics Library wave 1” (2021).

Tested on: Fibroblast
Assay: Multiplex assay against human fibroblast
Type: toxicity, cell-based
Summary of the method: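 Live cells carried four stains from seeding: Hoechst33342, BioTracker Green Microtubule Cytoskeleton Dye, MitoTracker Red and Annexin V Alexa Fluor 680. They were imaged on a CQ1 microscope at 37°C and 5% CO2 after compound addition. Using CellPathfinder machine-learning gating, cells were split into Hoechst high-intensity objects or normal cells, normal cells into healthy, pyknosed or fragmented nuclei, and pyknosed cells into mitotic or apoptotic; tubulin, mitochondrial-mass and membrane-permeability phenotypes are per cents of healthy-nucleus cells.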

[1] = 12 h, 1 µM, compound concentration 1 uM, replicate 1
[2] = 12 h, 1 µM, compound concentration 1 uM, replicate 2
[3] = 12 h, 10 µM, compound concentration 10 uM, replicate 1
[4] = 12 h, 10 µM, compound concentration 10 uM, replicate 2
[5] = 24 h, 1 µM, compound concentration 1 uM, replicate 1
[6] = 24 h, 1 µM, compound concentration 1 uM, replicate 2
[7] = 24 h, 10 µM, compound concentration 10 uM, replicate 1
[8] = 24 h, 10 µM, compound concentration 10 uM, replicate 2
[9] = 48 h, 1 µM, compound concentration 1 uM, replicate 1
[10] = 48 h, 1 µM, compound concentration 1 uM, replicate 2
[11] = 48 h, 10 µM, compound concentration 10 uM, replicate 1
[12] = 48 h, 10 µM, compound concentration 10 uM, replicate 2

CN(c1cc(C(F)(F)F)nc(OCCC(=O)O)n1)c1cccc2c1CCC2
Population Apoptotic (%) [1]: 70%
Population Fragmented Nuclei (%) [1]: 18%
Population Healthy Nuclei (%) [1]: 47%
Population Hoechst High Intensity Objects (%) [1]: 11%
Population Membrane Permeable-Phenotype (%) [1]: 17%
Population Mitochondria Different-Phenotype (%) [1]: 6%
Population Mitotic Cells (%) [1]: 29%
Population Normal (%) [1]: 88%
Population Pyknosed Nuclei (%) [1]: 33%
Population Tubulin-Different-Phenotype (%) [1]: 27%
Total Cell Count [1]: 136
Population Apoptotic (%) [2]: 0%
Population Fragmented Nuclei (%) [2]: 9%
Population Healthy Nuclei (%) [2]: 80%
Population Hoechst High Intensity Objects (%) [2]: 12%
Population Membrane Permeable-Phenotype (%) [2]: 4%
Population Mitochondria Different-Phenotype (%) [2]: 20%
Population Mitotic Cells (%) [2]: 100%
Population Normal (%) [2]: 87%
Population Pyknosed Nuclei (%) [2]: 9%
Population Tubulin-Different-Phenotype (%) [2]: 28%
Total Cell Count [2]: 65
Population Apoptotic (%) [3]: 61%
Population Fragmented Nuclei (%) [3]: 23%
Population Healthy Nuclei (%) [3]: 49%
Population Hoechst High Intensity Objects (%) [3]: 11%
Population Membrane Permeable-Phenotype (%) [3]: 25%
Population Mitochondria Different-Phenotype (%) [3]: 6%
Population Mitotic Cells (%) [3]: 38%
Population Normal (%) [3]: 88%
Population Pyknosed Nuclei (%) [3]: 27%
Population Tubulin-Different-Phenotype (%) [3]: 26%
Total Cell Count [3]: 172
Population Apoptotic (%) [4]: 0%
Population Fragmented Nuclei (%) [4]: 13%
Population Healthy Nuclei (%) [4]: 86%
Population Hoechst High Intensity Objects (%) [4]: 14%
Population Membrane Permeable-Phenotype (%) [4]: 4%
Population Mitochondria Different-Phenotype (%) [4]: 10%
Population Mitotic Cells (%) [4]: 0%
Population Normal (%) [4]: 85%
Population Pyknosed Nuclei (%) [4]: 0%
Population Tubulin-Different-Phenotype (%) [4]: 30%
Total Cell Count [4]: 71
Population Apoptotic (%) [5]: 54%
Population Fragmented Nuclei (%) [5]: 26%
Population Healthy Nuclei (%) [5]: 46%
Population Hoechst High Intensity Objects (%) [5]: 11%
Population Membrane Permeable-Phenotype (%) [5]: 28%
Population Mitochondria Different-Phenotype (%) [5]: 7%
Population Mitotic Cells (%) [5]: 45%
Population Normal (%) [5]: 88%
Population Pyknosed Nuclei (%) [5]: 27%
Population Tubulin-Different-Phenotype (%) [5]: 30%
Total Cell Count [5]: 129
Population Apoptotic (%) [6]: 0%
Population Fragmented Nuclei (%) [6]: 4%
Population Healthy Nuclei (%) [6]: 95%
Population Hoechst High Intensity Objects (%) [6]: 8%
Population Membrane Permeable-Phenotype (%) [6]: 2%
Population Mitochondria Different-Phenotype (%) [6]: 13%
Population Mitotic Cells (%) [6]: 0%
Population Normal (%) [6]: 91%
Population Pyknosed Nuclei (%) [6]: 0%
Total Cell Count [6]: 68
Population Apoptotic (%) [7]: 56%
Population Fragmented Nuclei (%) [7]: 14%
Population Healthy Nuclei (%) [7]: 60%
Population Hoechst High Intensity Objects (%) [7]: 7%
Population Membrane Permeable-Phenotype (%) [7]: 21%
Population Mitochondria Different-Phenotype (%) [7]: 3%
Population Mitotic Cells (%) [7]: 43%
Population Normal (%) [7]: 92%
Population Pyknosed Nuclei (%) [7]: 25%
Population Tubulin-Different-Phenotype (%) [7]: 34%
Total Cell Count [7]: 198
Population Apoptotic (%) [8]: 0%
Population Fragmented Nuclei (%) [8]: 13%
Population Healthy Nuclei (%) [8]: 81%
Population Hoechst High Intensity Objects (%) [8]: 13%
Population Membrane Permeable-Phenotype (%) [8]: 3%
Population Mitochondria Different-Phenotype (%) [8]: 13%
Population Mitotic Cells (%) [8]: 100%
Population Normal (%) [8]: 86%
Population Pyknosed Nuclei (%) [8]: 5%
Population Tubulin-Different-Phenotype (%) [8]: 44%
Total Cell Count [8]: 79
Population Apoptotic (%) [9]: 51%
Population Fragmented Nuclei (%) [9]: 35%
Population Healthy Nuclei (%) [9]: 41%
Population Hoechst High Intensity Objects (%) [9]: 20%
Population Membrane Permeable-Phenotype (%) [9]: 32%
Population Mitochondria Different-Phenotype (%) [9]: 2%
Population Mitotic Cells (%) [9]: 48%
Population Normal (%) [9]: 79%
Population Pyknosed Nuclei (%) [9]: 23%
Population Tubulin-Different-Phenotype (%) [9]: 38%
Total Cell Count [9]: 147
Population Apoptotic (%) [10]: 33%
Population Fragmented Nuclei (%) [10]: 19%
Population Healthy Nuclei (%) [10]: 76%
Population Hoechst High Intensity Objects (%) [10]: 10%
Population Membrane Permeable-Phenotype (%) [10]: 16%
Population Mitochondria Different-Phenotype (%) [10]: 0%
Population Mitotic Cells (%) [10]: 66%
Population Normal (%) [10]: 90%
Population Pyknosed Nuclei (%) [10]: 4%
Population Tubulin-Different-Phenotype (%) [10]: 30%
Total Cell Count [10]: 80
Population Apoptotic (%) [11]: 54%
Population Fragmented Nuclei (%) [11]: 25%
Population Healthy Nuclei (%) [11]: 67%
Population Hoechst High Intensity Objects (%) [11]: 14%
Population Membrane Permeable-Phenotype (%) [11]: 14%
Population Mitochondria Different-Phenotype (%) [11]: 3%
Population Mitotic Cells (%) [11]: 45%
Population Normal (%) [11]: 85%
Population Pyknosed Nuclei (%) [11]: 7%
Population Tubulin-Different-Phenotype (%) [11]: 19%
Total Cell Count [11]: 175
Population Apoptotic (%) [12]: 40%
Population Fragmented Nuclei (%) [12]: 22%
Population Healthy Nuclei (%) [12]: 73%
Population Hoechst High Intensity Objects (%) [12]: 10%
Population Membrane Permeable-Phenotype (%) [12]: 15%
Population Mitochondria Different-Phenotype (%) [12]: 4%
Population Mitotic Cells (%) [12]: 60%
Population Normal (%) [12]: 89%
Population Pyknosed Nuclei (%) [12]: 4%
Population Tubulin-Different-Phenotype (%) [12]: 34%
Total Cell Count [12]: 125

Cl.Cn1c2c(c3ccc(Cl)c(Cl)c31)C(C#N)C1(CCNCC1)NC2=O (centres undefined)
Population Apoptotic (%) [1]: 75%
Population Fragmented Nuclei (%) [1]: 35%
Population Healthy Nuclei (%) [1]: 51%
Population Hoechst High Intensity Objects (%) [1]: 11%
Population Membrane Permeable-Phenotype (%) [1]: 8%
Population Mitochondria Different-Phenotype (%) [1]: 2%
Population Mitotic Cells (%) [1]: 25%
Population Normal (%) [1]: 88%
Population Pyknosed Nuclei (%) [1]: 13%
Population Tubulin-Different-Phenotype (%) [1]: 6%
Total Cell Count [1]: 332
Population Apoptotic (%) [2]: 50%
Population Fragmented Nuclei (%) [2]: 59%
Population Healthy Nuclei (%) [2]: 33%
Population Hoechst High Intensity Objects (%) [2]: 32%
Population Membrane Permeable-Phenotype (%) [2]: 9%
Population Mitochondria Different-Phenotype (%) [2]: 9%
Population Mitotic Cells (%) [2]: 50%
Population Normal (%) [2]: 67%
Population Pyknosed Nuclei (%) [2]: 6%
Population Tubulin-Different-Phenotype (%) [2]: 9%
Total Cell Count [2]: 92
Population Apoptotic (%) [3]: 64%
Population Fragmented Nuclei (%) [3]: 44%
Population Healthy Nuclei (%) [3]: 40%
Population Hoechst High Intensity Objects (%) [3]: 19%
Population Membrane Permeable-Phenotype (%) [3]: 8%
Population Mitochondria Different-Phenotype (%) [3]: 6%
Population Mitotic Cells (%) [3]: 35%
Population Normal (%) [3]: 80%
Population Pyknosed Nuclei (%) [3]: 14%
Population Tubulin-Different-Phenotype (%) [3]: 37%
Total Cell Count [3]: 482
Population Apoptotic (%) [4]: 40%
Population Fragmented Nuclei (%) [4]: 48%
Population Healthy Nuclei (%) [4]: 39%
Population Hoechst High Intensity Objects (%) [4]: 23%
Population Membrane Permeable-Phenotype (%) [4]: 5%
Population Mitochondria Different-Phenotype (%) [4]: 2%
Population Mitotic Cells (%) [4]: 60%
Population Normal (%) [4]: 76%
Population Pyknosed Nuclei (%) [4]: 11%
Population Tubulin-Different-Phenotype (%) [4]: 73%
Total Cell Count [4]: 112
Population Apoptotic (%) [5]: 67%
Population Fragmented Nuclei (%) [5]: 38%
Population Healthy Nuclei (%) [5]: 50%
Population Hoechst High Intensity Objects (%) [5]: 15%
Population Membrane Permeable-Phenotype (%) [5]: 4%
Population Mitochondria Different-Phenotype (%) [5]: 3%
Population Mitotic Cells (%) [5]: 32%
Population Normal (%) [5]: 84%
Population Pyknosed Nuclei (%) [5]: 10%
Population Tubulin-Different-Phenotype (%) [5]: 4%
Total Cell Count [5]: 379
Population Apoptotic (%) [6]: 0%
Population Fragmented Nuclei (%) [6]: 67%
Population Healthy Nuclei (%) [6]: 31%
Population Hoechst High Intensity Objects (%) [6]: 29%
Population Membrane Permeable-Phenotype (%) [6]: 9%
Population Mitochondria Different-Phenotype (%) [6]: 0%
Population Mitotic Cells (%) [6]: 100%
Population Normal (%) [6]: 70%
Population Pyknosed Nuclei (%) [6]: 1%
Population Tubulin-Different-Phenotype (%) [6]: 19%
Total Cell Count [6]: 95
Population Apoptotic (%) [7]: 61%
Population Fragmented Nuclei (%) [7]: 28%
Population Healthy Nuclei (%) [7]: 55%
Population Hoechst High Intensity Objects (%) [7]: 37%
Population Membrane Permeable-Phenotype (%) [7]: 6%
Population Mitochondria Different-Phenotype (%) [7]: 10%
Population Mitotic Cells (%) [7]: 38%
Population Normal (%) [7]: 62%
Population Pyknosed Nuclei (%) [7]: 15%
Population Tubulin-Different-Phenotype (%) [7]: 38%
Total Cell Count [7]: 492
Population Apoptotic (%) [8]: 87%
Population Fragmented Nuclei (%) [8]: 42%
Population Healthy Nuclei (%) [8]: 42%
Population Hoechst High Intensity Objects (%) [8]: 43%
Population Membrane Permeable-Phenotype (%) [8]: 9%
Population Mitochondria Different-Phenotype (%) [8]: 14%
Population Mitotic Cells (%) [8]: 12%
Population Normal (%) [8]: 56%
Population Pyknosed Nuclei (%) [8]: 16%
Population Tubulin-Different-Phenotype (%) [8]: 42%
Total Cell Count [8]: 89
